This is an account of results in article PMC8395693 (JACS Au, 2021).

Each structure is given as a SMILES string.

In one series the test system is MDA-MB-231. Description: Transmission electron microscopy of mitochondrial morphology. The class given is cell-based. The note with it: AuTri-9 10 µM, 1 h. The method in brief:
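MDA-MB-231 cells were exposed to the test compound for 1 h. Vehicle wells received 1% DMSO. Reference inducers were run alongside: staurosporine (apoptosis), hydrogen peroxide (necrosis), rapamycin (autophagy) and erastin (ferroptosis). Mitochondria were imaged by TEM. Maximal cristae width was measured in 10 randomly chosen cells on randomly chosen mitochondria, with up to 3 cristae per mitochondrion and 100 cristae per cell, given as mean ± s.e.m.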
With `CO[C@H]1C[C@@H]2CC[C@@H](C)[C@@](O)(O2)C(=O)C(=O)N2CCCC[C@H]2C(=O)O[C@H]([C@H](C)C[C@@H]2CC[C@@H](O)[C@H](OC)C2)CC(=O)[C@H](C)/C=C(\C)[C@@H](O)[C@@H](OC)C(=O)[C@H](C)C[C@H](C)/C=C/C=C/C=C/1C` [rapamycin], the “morphological changes in mitochondria (TEM)” value was “no distinct morphological changes to mitochondria”.
Still for that read-out and setting: for `CCOc1ccccc1-n1c(C(C)N2CCN(C(=O)COc3ccc(Cl)cc3)CC2)nc2ccccc2c1=O` (centres unmarked) [erastin] the value was “mitochondrial shrinkage”; for `CN[C@@H]1C[C@H]2O[C@@](C)([C@@H]1OC)n1c3ccccc3c3c4c(c5c6ccccc6n2c5c31)C(=O)NC4` [staurosporine], “no distinct morphological changes to mitochondria”; for `OO` [H2O2, hydrogen peroxide], “mitochondrial structure remains intact”.

Tested on in a further series: not given
Test: not given
The note with it: based on gold; cited from earlier work.
On to `CC(=O)OC[C@H]1O[C@@H]([S-])[C@H](OC(C)=O)[C@@H](OC(C)=O)[C@@H]1OC(C)=O.CCP(CC)CC.[Au+]` [auranofin], for which the “MTD (maximum tolerated dose)” value is reported as 12 mg/kg.

A further series relates to MDA-MB-231. Description: Cell viability. The class given is cell-based. The note with it: Homo sapiens, MDA-MB-231, 72 h, read-out: IC50 value. The method in brief:
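Test compounds were added from stock solutions so that the final DMSO was <1%, and MDA-MB-231 cells were incubated with them for 72 h. Viability was read after exposure and IC50 derived. Data are mean ± s.e.m., n = 3.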
Regarding `c1cnc2c(c1)ccc1cccnc12` [1,10-phenantrholine], the IC50 (as a rule, the concentration that inhibits the measured activity by half) is 7.21 ± 1.68 µM.
On the same count and under the same terms, the figure for `Cc1ccnc2c1ccc1c(C)ccnc12` [4,7-dimethylphenanthroline] is 14.1 ± 2.58 µM.

Staying with this series, now noted: read-out: IC50 value; MDA-MB-231, MTT assay, 72 h, mean ± s.e.m., n = 3.
With `c1ccc(-c2ccccn2)nc1` [bipyridine], the IC50 came out at 17.5 ± 0.354 µM.
As to `N.N.[Cl][Pt][Cl]` [cisplatin], the IC50 was determined as 34.6 ± 0.783 µM.
As to `c1ccc(-c2ccnc3c2ccc2c(-c4ccccc4)ccnc23)cc1` [bathophenanthroline], the concentration for half-maximal inhibition (IC50) came out at 7.48 ± 1.64 µM.
Regarding `[F][Sb-]([F])([F])([F])([F])[F].[Na+]` [NaSbF6], the IC50 was over 50 µM.
Same read-out and setting: the figure for `[Au+].[F][Sb-]([F])([F])([F])([F])[F].c1ccc([As](c2ccccc2)c2ccccc2)cc1.c1cnc2c(c1)ccc1cccnc12` [AuTri-4] is 3.98 ± 0.359 µM.
On the same count and under the same terms, for `[Au+].[F][Sb-]([F])([F])([F])([F])[F].c1ccc(-c2ccccn2)nc1.c1ccc(P(c2ccccc2)c2ccccc2)cc1` [AuTri-3] the value was 6.56 ± 0.354 µM.
Same read-out and setting: for `CC(=O)OC[C@H]1O[C@@H]([S-])[C@H](OC(C)=O)[C@@H](OC(C)=O)[C@@H]1OC(C)=O.CCP(CC)CC.[Au+]` [auranofin] the value was 1.31 ± 0.15 µM.
